In ChEMBL document CHEMBL4014301, “Design, synthesis and evaluation of 4-substituted anthra[2,1-c][1,2,5]thiadiazole-6,11-dione derivatives as novel non-camptothecin topoisomerase I inhibitors” (Bioorg Med Chem Lett, 2017):
Values after ≈ are worked out from the molar mass of the structure shown. Active and inactive are the calls of the source. The calls are words filed in the database; no cut-off is given here.

Key:
A549 = assay: Antiproliferative activity against human A549 cells after 72 hrs by MTT assay; type: functional, cell-based; conditions: Homo sapiens, A549, 72 h
[1] = Solubility of the compound; type: physicochemical
ZR-75-30 = assay: Antiproliferative activity against human ZR-7530 cells after 72 hrs by MTT assay; type: functional, cell-based; conditions: Homo sapiens, ZR-75-30, 72 h
HCT-116 [2] = assay: Antiproliferative activity against human HCT116 cells after 72 hrs by MTT assay; type: functional, cell-based; conditions: Homo sapiens, HCT-116, 72 h
[3] = biological target: T1, DNA topoisomerase 1 (Homo sapiens) (UniProt P11387); assay: Inhibition of DNA topoisomerase 1 (unknown origin) assessed as reduction in supercoiled pBR322 plasmid DNA relaxation at 1 uM after 15 mins by ethidium bromide staining based agarose gel electrophoresis
T1 sequence (whole entry): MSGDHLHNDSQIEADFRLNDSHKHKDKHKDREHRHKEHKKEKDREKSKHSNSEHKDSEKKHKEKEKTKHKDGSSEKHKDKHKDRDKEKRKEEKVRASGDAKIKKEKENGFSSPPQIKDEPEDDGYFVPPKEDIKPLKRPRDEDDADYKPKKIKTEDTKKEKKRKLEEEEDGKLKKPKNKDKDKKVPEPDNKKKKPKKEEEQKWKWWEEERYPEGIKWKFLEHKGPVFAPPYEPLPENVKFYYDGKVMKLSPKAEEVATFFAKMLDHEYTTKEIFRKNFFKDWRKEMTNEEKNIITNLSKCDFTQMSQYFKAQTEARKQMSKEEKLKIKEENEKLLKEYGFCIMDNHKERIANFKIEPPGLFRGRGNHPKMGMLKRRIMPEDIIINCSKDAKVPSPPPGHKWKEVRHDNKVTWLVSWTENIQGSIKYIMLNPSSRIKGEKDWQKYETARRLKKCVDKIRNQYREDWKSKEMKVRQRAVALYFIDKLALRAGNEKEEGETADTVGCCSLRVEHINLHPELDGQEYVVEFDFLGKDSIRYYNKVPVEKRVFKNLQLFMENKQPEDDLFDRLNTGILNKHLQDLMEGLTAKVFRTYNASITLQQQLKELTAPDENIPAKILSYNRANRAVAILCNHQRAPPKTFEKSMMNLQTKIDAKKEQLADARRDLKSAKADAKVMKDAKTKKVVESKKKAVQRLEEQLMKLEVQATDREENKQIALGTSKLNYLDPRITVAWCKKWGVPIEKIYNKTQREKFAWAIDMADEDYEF
Outline: (§1)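 Supercoiled pBR322 plasmid incubated with Top1, with or without compound at 1, 10 and 100 µM. Relaxation inhibition read from agarose gel bands.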

HCT-116 [4] = assay: Cell cycle arrest in human HCT116 cells assessed as accumulation at G2 phase at 5 uM after 12 hrs by propidium iodide staining-based flow cytometry (reference value: 19%); type: functional
HCT-116 [5] = assay: Cell cycle arrest in human HCT116 cells assessed as accumulation at G2 phase at 5 uM after 36 hrs by propidium iodide staining-based flow cytometry (reference value: 21%); type: functional
[6] = biological target: T1, DNA topoisomerase 1 (Homo sapiens); assay: Inhibition of DNA topoisomerase 1 (unknown origin) assessed as reduction in supercoiled pBR322 plasmid DNA relaxation at 100 uM after 15 mins by ethidium bromide staining based agarose gel electrophoresis; outline: as §1
[7] = biological target: T1, DNA topoisomerase 1 (Homo sapiens); assay: Inhibition of DNA topoisomerase-1 (unknown origin) mediated DNA relaxation assessed as DNA intercalation at 100 uM using supercoiled pBR322 plasmid DNA as substrate after 60 mins by ethidium bromide staining based agarose gel electrophoresis
Outline: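 Unwinding assay with excess Top1 acting on supercoiled pBR322 in the presence of compound at 100 µM. Ethidium bromide at 1 µg/mL used as intercalator reference. Compound removed by phenol extraction after relaxation. Nicked, relaxed and supercoiled forms resolved on gel.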

[8] = biological target: T1, DNA topoisomerase 1 (Homo sapiens); assay: Inhibition of DNA topoisomerase 1 (unknown origin) assessed as reduction in supercoiled pBR322 plasmid DNA relaxation after 15 mins by ethidium bromide staining based agarose gel electrophoresis; outline: as §1
[9] = biological target: T1, DNA topoisomerase 1 (Homo sapiens); assay: Inhibition of DNA topoisomerase-1 (unknown origin) mediated DNA relaxation assessed as DNA intercalation at 1 ug/ml using supercoiled pBR322 plasmid DNA as substrate after 60 mins by ethidium bromide staining based agarose gel electrophoresis
Outline: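 Top1 unwinding assay for DNA intercalation: supercoiled pBR322 plasmid treated with excess Top1 in presence of compounds (100 µM), with ethidium bromide (1 µg/mL) as intercalator control; compounds removed by phenol extraction after relaxation. Nicked, relaxed and supercoiled DNA forms resolved on gel.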

Cc1ccc(S(=O)(=O)c2cc3c(c4nsnc24)C(=O)c2ccccc2C3=O)cc1
IC50 (A549): 50 µM | solubility [1]: 0.14 µg/mL (≈ 0.333 µM) | IC50 (ZR-75-30): 90 µM | IC50 (HCT-116 [2]): 84 µM

CC(=O)N1CCN(c2cc3c(c4nsnc24)C(=O)c2ccccc2C3=O)CC1
IC50 (A549): 17 µM | inhibition [3]: Active | solubility [1]: 7.98 µg/mL (≈ 20.3 µM) | Activity (HCT-116 [4]): 34% | IC50 (ZR-75-30): 0.42 µM | Activity (HCT-116 [5]): 56% | inhibition [6]: Active | IC50 (HCT-116 [2]): 0.52 µM | inhibition [7]: Active | inhibition [8]: Dose-dependent effect

CC[n+]1c(-c2ccccc2)c2cc(N)ccc2c2ccc(N)cc21
inhibition [9]: Active
